Measured values from ChEMBL document CHEMBL1156462, “Seco-pregnane steroids target the subgenomic RNA of alphavirus-like RNA viruses” (Proc Natl Acad Sci U S A, 2007).
Active and inactive are the calls of the source. The rule behind the calls is not given here.

What was measured:
Tobacco mosaic virus [1] = assay: Inhibition of TMV U1 multiplication in tobacco BY2 protoplast at 30 nM assessed as local lesion size on Chenopodium quinoa leaves by local lesion assay; assay type: functional
Tobacco mosaic virus [2] = assay: Antiviral activity against TMV U1 infected Nicotiana tabacum cv K326 plant leaves assessed as inhibition of systemic virus infection; assay type: functional, organism-based
[3] = Selectivity index, ratio of CC50 for BHK21 cells to EC50 for Getah virus; assay type: toxicity, cell-based, BHK-21; settings: hamster, read-out: Ratio CC50/EC50
How it was run: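 Getah virus was tested on BHK-21 cells seeded at 2 × 10⁵ per well 24 h before use, infected at a dose giving 100% CPE at 3 dpi. Compound was premixed with virus at final 100–0 nM. EC50 was taken as 50% inhibition of cytopathogenicity. Index = 50% cytotoxicity concentration/EC50.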

Sindbis virus [4] = assay: Reduction of Sindbis virus infection-induced mortality rate in newborn BALB/c mouse assessed as long term survivors at 50 mg/kg; assay type: functional
How it was run: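 Newborn BALB/c mice, 2–3 days old, ≈2 g, were inoculated intracerebrally with 20 μl medium holding 100 × LD50 SINV. Compound (20 μl, 5, 50 or 100 mg/kg BW) was mixed into the inoculum. There were 11 mice per group, counted at 3–7 days. Virus-alone and compound-alone controls were included.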

Tobacco mosaic virus [5] = assay: Reduction of coat protein sgRNA level in TMV U1 infected tobacco BY2 protoplast at 50 nM administered after 4 hrs postinfection; assay type: functional, organism-based
How it was run: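 BY-2 protoplasts infected with TMV supplemented with compound up to 50 nM; total RNA extracted by TRIzol 4 h after infection, and CP sgRNA, I₂ sgRNA and genomic RNA detected by Northern blot with CP gene probe, 28S rRNA as loading control.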

Hepatitis C virus = assay: Antiviral activity against HCV in human H9 cells assessed as inhibition of virus-induced cytopathogenicity; assay type: functional, organism-based, Hepacivirus hominis
Sindbis virus [6] = assay: Decrease in Sindbis virus XJ160 accumulation in BHK21 cells […] by ELISA; assay type: functional, organism-based; settings: XJ160, BHK-21
How it was run: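 BHK-21 cells inoculated with SINV XJ-160 premixed with compound (MOI 0.01, 15-min pretreatment, 1-h adsorption). Virus accumulation measured by ELISA as blank-subtracted OD₄₅₀, averaged over nine repeats per concentration.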

Tobacco mosaic virus [7] = assay: Inhibition of TMV U1 multiplication in tobacco BY2 protoplast at 50 nM assessed as inhibition of local lesions on Chenopodium quinoa leaves by local lesion assay after 3 days postinfection; assay type: functional; settings: U1, 72 h
How it was run: (§1)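 TMV premixed with compound at a range of concentrations used to inoculate tobacco BY-2 protoplasts; virus multiplication then assayed by counting local lesions on the local lesion host Chenopodium quinoa.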

Tobacco mosaic virus [8] = assay: Inhibition of TMV U1 multiplication in tobacco BY2 protoplast at 20 nM assessed as inhibition of local lesions on Chenopodium quinoa leaves by local lesion assay after 3 days postinfection; assay type: functional; settings: U1, 72 h; how it was run: as §1
Sindbis virus [9] = assay: Decrease in 26S sgRNA level in Sindbis virus XJ160 infected BHK21 cells after 3 hrs postinfection; assay type: functional, organism-based; settings: BHK-21
How it was run: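 BHK-21 cells infected with SINV XJ-160 premixed with compound at MOI 10 in quadruplicate. Viral RNAs quantified at 3 hpi by Northern blot, with β-actin RNA as loading comparison.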

unidentified adenovirus = assay: Antiviral activity against adenovirus in 983A cells assessed as inhibition of virus-induced cytopathogenicity; assay type: functional, organism-based
How it was run: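 Cells seeded at 2 × 10⁵ per well 24 h before use (BHK-21 for GETV, H9 for HIV, CIK for Reovirus, 983A for adenovirus, Veto for measles virus). Infected at a dose giving 100% cytopathic effect at 3 dpi; virus premixed with compound at final 100, 50, 10, 3, 2, 1.5, 1, 0 nM. Infected and uninfected untreated controls on each plate.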

Sindbis virus [10] = assay: Decrease in 26S sgRNA level in Sindbis virus XJ160 infected BHK21 cells after 24 hrs postinfection; assay type: functional, organism-based; settings: BHK-21
Sindbis virus [11] = assay: Reduction of Sindbis virus infection-induced mortality rate in newborn BALB/c mouse assessed as mouse survival at 100 mg/kg administered 4 hrs before viral infection; assay type: functional, organism-based; design: dose 100 mg/kg
How it was run: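 Newborn BALB/c mice (2–3 days old, ≈2 g), 11 per group, given 20 μl compound at 100 mg/kg BW 1 or 4 h before intracerebral inoculation with 20 μl medium containing 100 × LD₅₀ SINV. Survivors counted at 3, 4, 5, 6 and 7 days after inoculation.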

Influenza A virus = assay: Antiviral activity against influenza A virus in Madin-Darby kidney cells assessed as inhibition of virus-induced cytopathogenicity; assay type: functional, organism-based
How it was run: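 Influenza A virus was tested on Madin–Darby canine kidney cells seeded at 2 × 10⁵ per well 24 h before use. Infection used the dose causing 100% CPE at 3 dpi. Compound was premixed with virus at final 100–0 nM (8 levels). Uninfected and virus-only controls were included per plate. Read-out was 50% inhibition of cytopathogenicity.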

CO[C@@H]1C[C@H](O[C@H]2CC[C@@]3(C)C(=CC[C@H]4C(=O)OC5CO[C@]6(C)OC=C(CC[C@@H]43)[C@H]56)C2)O[C@H](C)[C@H]1O[C@H]1C[C@H](O)[C@H](O[C@@H]2C[C@@H](OC)[C@H](O[C@@H]3O[C@H](CO)[C@@H](O[C@@H]4O[C@H](CO)[C@@H](O)[C@H](O)[C@H]4O)[C@H](O)[C@H]3O)[C@@H](C)O2)[C@@H](C)O1 (some centres undefined) [PANICULATUMOSIDE C]
Activity (Tobacco mosaic virus [1]): 1.1 mm | Activity (Tobacco mosaic virus [2]): Active | selectivity ratio [3]: 16500 | Activity (Sindbis virus [4]): 54% | Activity (Tobacco mosaic virus [5]): Active | EC50 (Hepatitis C virus): > 25 µM | EC50 (Sindbis virus [6]): 1.5 nM | inhibition at 0.05 µM (Tobacco mosaic virus [7]): 100% | inhibition at 0.02 µM (Tobacco mosaic virus [8]): 40% | Activity (Sindbis virus [9]): Dose-dependent effect | EC50 (unidentified adenovirus): > 25 µM | Activity (Sindbis virus [10]): Active | Activity (Sindbis virus [11]): Toxic | EC50 (Influenza A virus): > 20 µM
